{"source": "ChEMBL document CHEMBL3244044", "about": "“Synthesis and antitumor activity of halogen-substituted 4-(3,3-dimethyl-1-triazeno)quinolines” (J Med Chem, 1978)", "key": {"[1]": {"tested_on": "Mus musculus", "assay": "Toxicity in mouse L1210 cells allografted mouse at 40 mg/kg, ip qd for 9 days", "assay_type": "organism-based", "set-up": "dose 40 mg/kg, route intraperitoneal", "conditions": "in vivo, 216 h", "in_short": "(§1)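 Groups of five to ten mice were inoculated ip with about 10^6 L1210 cells and dosed once daily for 9 consecutive days beginning 24 h post-implantation. Toxicity was taken as the average body weight change at the end of drug treatment.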"}, "[2]": {"tested_on": "Mus musculus", "assay": "Toxicity in mouse P388 cells allografted mouse at 30 mg/kg, ip qd for 9 days", "assay_type": "organism-based", "set-up": "dose 30 mg/kg, route intraperitoneal", "conditions": "in vivo, 216 h", "in_short": "(§2)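 NCI protocol. Groups of five to ten mice were inoculated intraperitoneally with about 10^6 tumor cells. Drug was given ip once daily for 9 consecutive days, starting 24 h after tumor implantation, over a range of dose levels. Toxicity was read as the average body weight change at the end of drug treatment.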"}, "[3]": {"tested_on": "Mus musculus", "assay": "Toxicity in mouse P388 cells allografted mouse at 20 mg/kg, ip qd for 9 days", "assay_type": "organism-based", "set-up": "dose 20 mg/kg, route intraperitoneal", "conditions": "in vivo, 216 h", "in_short": "as §2"}, "[4]": {"tested_on": "B16", "assay": "Antitumor activity against mouse B16 cells allografted mouse assessed as host survival at 18 mg/kg, ip qd for 9 days relative to control", "assay_type": "functional", "conditions": "route intraperitoneal", "in_short": "(§3)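 B16 melanoma-bearing mice given drug ip once daily for 9 days, starting 24 h after tumor implantation. Read-out is average survival in days, expressed as %T/C = (average survival of treated mice)/(average survival of control mice) × 100.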"}, "[5]": {"assay": "Binding affinity to synthetic melanin at 5.8 mg/100 mL after 15 mins by UV-spectroscopic analysis", "assay_type": "physicochemical", "conditions": "0.25 h", "in_short": "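Synthetic melanin was made from DL-Dopa with tyrosinase in 0.1 M phosphate pH 6.6 at 37 °C for 4 h. Melanin suspension (1.1 mg dry weight) was mixed with phosphate buffer (0.05 M, pH 6.4, 5% Me2SO), water, and 1 mL of drug solution (5.8 mg/100 mL). The mixture was shaken 15 min at room temperature and filtered. Unbound drug in the filtrate was measured by UV against a drug-free blank.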"}, "[6]": {"tested_on": "P388", "assay": "Antitumor activity against mouse P388 cells allografted mouse assessed as host survival at 20 mg/kg, ip qd for 9 days relative to control", "assay_type": "functional", "conditions": "route intraperitoneal", "in_short": "(§4)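 NCI protocol: groups of five to ten mice inoculated ip with approximately 10^6 P-388 or L1210 cells. Drug given over a range of dose levels starting 24 h after implantation, once daily for 9 consecutive days. Survival expressed as %T/C = (average survival of treated)/(average survival of control) × 100.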"}, "[7]": {"tested_on": "Mus musculus", "assay": "Toxicity in mouse B16 cells allografted mouse at 18 mg/kg, ip qd for 9 days", "assay_type": "organism-based", "set-up": "dose 18 mg/kg, route intraperitoneal", "conditions": "in vivo, 216 h", "in_short": "(§5)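 Mice bearing B16 melanoma, dosed ip once daily for 9 days from 24 h after tumor implantation. Toxicity is recorded as the average body weight change at the end of drug treatment.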"}, "[8]": {"tested_on": "B16", "assay": "Antitumor activity against mouse B16 cells allografted mouse assessed as host survival at 50 mg/kg, ip qd for 9 days relative to control", "assay_type": "functional", "conditions": "route intraperitoneal", "in_short": "as §3"}, "[9]": {"tested_on": "L1210", "assay": "Antitumor activity against mouse L1210 cells allografted mouse assessed as host survival at 40 mg/kg, ip qd for 9 days relative to control", "assay_type": "functional", "conditions": "route intraperitoneal", "in_short": "as §4"}, "[10]": {"tested_on": "Mus musculus", "assay": "Toxicity in mouse B16 cells allografted mouse at 30 mg/kg, ip qd for 9 days", "assay_type": "organism-based", "set-up": "dose 30 mg/kg, route intraperitoneal", "conditions": "in vivo, 216 h", "in_short": "as §5"}, "[11]": {"tested_on": "Mus musculus", "assay": "Toxicity in mouse L1210 cells allografted mouse at 30 mg/kg, ip qd for 9 days", "assay_type": "organism-based", "set-up": "dose 30 mg/kg, route intraperitoneal", "conditions": "in vivo, 216 h", "in_short": "as §1"}, "[12]": {"tested_on": "L1210", "assay": "Antitumor activity against mouse L1210 cells allografted mouse assessed as host survival at 30 mg/kg, ip qd for 9 days relative to control", "assay_type": "functional", "conditions": "route intraperitoneal", "in_short": "as §4"}, "[13]": {"tested_on": "P388", "assay": "Antitumor activity against mouse P388 cells allografted mouse assessed as host survival at 30 mg/kg, ip qd for 9 days relative to control", "assay_type": "functional", "conditions": "route intraperitoneal", "in_short": "as §4"}, "[14]": {"tested_on": "Mus musculus", "assay": "Toxicity in mouse B16 cells allografted mouse at 50 mg/kg, ip qd for 9 days", "assay_type": "organism-based", "set-up": "dose 50 mg/kg, route intraperitoneal", "conditions": "in vivo, 216 h", "in_short": "as §5"}, "[15]": {"tested_on": "B16", "assay": "Antitumor activity against mouse B16 cells allografted mouse assessed as host survival at 30 mg/kg, ip qd for 9 days relative to control", "assay_type": "functional", "conditions": "route intraperitoneal", "in_short": "as §3"}, "[16]": {"tested_on": "L1210", "assay": "Antitumor activity against mouse L1210 cells allografted mouse assessed as host survival at 90 mg/kg, ip qd for 9 days relative to control", "assay_type": "functional", "conditions": "route intraperitoneal", "in_short": "as §4"}, "[17]": {"tested_on": "Mus musculus", "assay": "Toxicity in mouse P388 cells allografted mouse at 80 mg/kg, ip qd for 9 days", "assay_type": "organism-based", "set-up": "dose 80 mg/kg, route intraperitoneal", "conditions": "in vivo, 216 h", "in_short": "as §2"}, "[18]": {"tested_on": "Mus musculus", "assay": "Toxicity in mouse P388 cells allografted mouse at 40 mg/kg, ip qd for 9 days", "assay_type": "organism-based", "set-up": "dose 40 mg/kg, route intraperitoneal", "conditions": "in vivo, 216 h", "in_short": "as §2"}, "[19]": {"tested_on": "P388", "assay": "Antitumor activity against mouse P388 cells allografted mouse assessed as host survival at 40 mg/kg, ip qd for 9 days relative to control", "assay_type": "functional", "conditions": "route intraperitoneal", "in_short": "as §4"}, "[20]": {"tested_on": "Mus musculus", "assay": "Toxicity in mouse P388 cells allografted mouse at 60 mg/kg, ip qd for 9 days", "assay_type": "organism-based", "set-up": "dose 60 mg/kg, route intraperitoneal", "conditions": "in vivo, 216 h", "in_short": "as §2"}, "[21]": {"tested_on": "P388", "assay": "Antitumor activity against mouse P388 cells allografted mouse assessed as host survival at 80 mg/kg, ip qd for 9 days relative to control", "assay_type": "functional", "conditions": "route intraperitoneal", "in_short": "as §4"}, "[22]": {"tested_on": "Mus musculus", "assay": "Toxicity in mouse L1210 cells allografted mouse at 90 mg/kg, ip qd for 9 days", "assay_type": "organism-based", "set-up": "dose 90 mg/kg, route intraperitoneal", "conditions": "in vivo, 216 h", "in_short": "as §2"}, "[23]": {"tested_on": "L1210", "assay": "Antitumor activity against mouse L1210 cells allografted mouse assessed as host survival at 80 mg/kg, ip qd for 9 days relative to control", "assay_type": "functional", "conditions": "route intraperitoneal", "in_short": "as §4"}, "[24]": {"tested_on": "Mus musculus", "assay": "Toxicity in mouse L1210 cells allografted mouse at 80 mg/kg, ip qd for 9 days", "assay_type": "organism-based", "set-up": "dose 80 mg/kg, route intraperitoneal", "conditions": "in vivo, 216 h", "in_short": "as §2"}, "[25]": {"tested_on": "P388", "assay": "Antitumor activity against mouse P388 cells allografted mouse assessed as host survival at 60 mg/kg, ip qd for 9 days relative to control", "assay_type": "functional", "conditions": "route intraperitoneal", "in_short": "as §4"}, "[26]": {"tested_on": "L1210", "assay": "Antitumor activity against mouse L1210 cells allografted mouse assessed as host survival at 70 mg/kg, ip qd for 9 days relative to control", "assay_type": "functional", "conditions": "route intraperitoneal", "in_short": "as §4"}, "[27]": {"tested_on": "Mus musculus", "assay": "Toxicity in mouse L1210 cells allografted mouse at 70 mg/kg, ip qd for 9 days", "assay_type": "organism-based", "set-up": "dose 70 mg/kg, route intraperitoneal", "conditions": "in vivo, 216 h", "in_short": "as §1"}}}
{"smiles": "CN(C)/N=N\\c1ccnc2c(Cl)cccc12", "values": [{"measurement": "Activity", "setting": "[1]", "result": -4.9, "unit": "%"}, {"measurement": "Activity", "setting": "[2]", "result": -15, "unit": "%"}, {"measurement": "Activity", "setting": "[3]", "result": -2.1, "unit": "%"}, {"measurement": "Survival", "setting": "[4]", "result": 21.6, "unit": "days"}, {"measurement": "T/C", "setting": "[4]", "result": 103, "unit": "%"}, {"measurement": "Activity", "setting": "[5]", "result": 56.4, "unit": "%"}, {"measurement": "T/C", "setting": "[6]", "result": 172, "unit": "%"}, {"measurement": "Activity", "setting": "[7]", "result": -0.3, "unit": "%"}, {"measurement": "Survival", "setting": "[8]", "result": 20.8, "unit": "days"}, {"measurement": "T/C", "setting": "[8]", "result": 99, "unit": "%"}, {"measurement": "T/C", "setting": "[9]", "result": 155, "unit": "%"}, {"measurement": "Activity", "setting": "[10]", "result": -2.9, "unit": "%"}, {"measurement": "Activity", "setting": "[11]", "result": 0, "unit": "%"}, {"measurement": "T/C", "setting": "[12]", "result": 165, "unit": "%"}, {"measurement": "T/C", "setting": "[13]", "result": 167, "unit": "%"}, {"measurement": "Activity", "setting": "[14]", "result": -3.9, "unit": "%"}, {"measurement": "Survival", "setting": "[15]", "result": 21.3, "unit": "days"}, {"measurement": "T/C", "setting": "[15]", "result": 101, "unit": "%"}]}
{"smiles": "CN(C)/N=N\\c1ccnc2ccc(I)cc12", "values": [{"measurement": "T/C", "setting": "[16]", "result": 158, "unit": "%"}, {"measurement": "Activity", "setting": "[5]", "result": 60.6, "unit": "%"}, {"measurement": "Activity", "setting": "[17]", "result": 7.1, "unit": "%"}, {"measurement": "Activity", "setting": "[18]", "result": 10.5, "unit": "%"}, {"measurement": "T/C", "setting": "[19]", "result": 117, "unit": "%"}, {"measurement": "Activity", "setting": "[20]", "result": 2.6, "unit": "%"}, {"measurement": "T/C", "setting": "[21]", "result": 123, "unit": "%"}, {"measurement": "Activity", "setting": "[22]", "result": -6.4, "unit": "%"}, {"measurement": "T/C", "setting": "[23]", "result": 160, "unit": "%"}, {"measurement": "Activity", "setting": "[24]", "result": -8.2, "unit": "%"}, {"measurement": "T/C", "setting": "[25]", "result": 133, "unit": "%"}, {"measurement": "T/C", "setting": "[26]", "result": 148, "unit": "%"}, {"measurement": "Activity", "setting": "[27]", "result": -23.8, "unit": "%"}]}
